Reference: ChEMBL document CHEMBL4513216, “Probing the Open Global Health Chemical Diversity Library for Multistage-Active Starting Points for Next-Generation Antimalarials” (ACS Infect Dis, 2020)

Assay: Toxicity liver stage against HepG2, at 10uM
Type: cell-based
Set-up: test concentration 10 uM, cell line HepG2-A16-CD81EGFP
Conditions: human, HepG2-A16-CD81EGFP cells; read-out: INHIBITION
How it was run: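 Uninfected HepG2-A16-CD81EGFP cells, 3 × 10^3 per well, 1536-well, plated on prespotted compound at 10 μM final, parasite-free screening media added to match infected plates; puromycin 10 μM positive, DMSO 0.5% negative; run in parallel with 48 h PbLuc assay at 37 °C, 5% CO2; viability by CellTiter-Glo luminescence, normalized to controls.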

| SMILES | cytotoxicity at 10 µM [%] |
| --- | --- |
| COc1ccc(CCC(=O)NCCC2CCCO2)cc1Br (configuration not stated) | 2.6 |
| CCNC(=O)NC[C@H]1COCc2nc3cc(OC)ccc3n21 | -2.3 |
| Cc1ccc2c(c1)C(=O)CC1(CCN(Cc3ccccc3)CC1)O2 | 2.81 |
| CSCC[C@H](NC(=O)Cn1ccc2c(Br)cccc21)C(=O)O | -2.94 |
| Cc1nnsc1-c1nnc2sc(C3CCC3)nn12 | -7.86 |
| Cc1cc(C(=O)NCc2cc(C)oc2C)no1 | -9.98 |
| CS(=O)(=O)N1CC(c2nc[nH]n2)c2cc(C(=O)NC3CCCC3)ccc21 (configuration not stated) | -131 |
| COc1cc2nc(C)n(CC(=O)NCCCN(C)C)c(=O)c2cc1OC | 2.11 |
| O=C1CC2(CCN(S(=O)(=O)C3CC3)C2)CN1c1cncnc1 (configuration not stated) | -11.9 |
| O=C([C@@H]1CCO[C@@H]2CCN(Cc3cccnc3)C[C@H]21)N1CCCCO1 | -1.17 |
| O=C(NCc1ccccc1Cl)c1[nH]nc2c1CS(=O)(=O)CC2 | -0.908 |
| COc1ccc(Nc2nc3c(C)nn(C)c3c(=O)n2C)c(OC)c1 | -6.89 |
| Cc1cc(C(F)(F)F)nc(C2CCN(C(=O)CO)CC2)n1 | -2.14 |
| COc1ccccc1CC(=O)N1CCN(Cc2ccco2)C[C@@H]1C | 2.08 |
| CN(C)C(=O)Cn1c(C2CC2)c(CN2CCOCC2)c2cccnc21 | -3.99 |
| Cc1cnc(CC2COCCN(C(=O)c3cncnc3)C2)cn1 (configuration not stated) | 0.187 |
| COCC(=O)N1CC(c2ccnc(Nc3cc(C(F)(F)F)ccn3)n2)C1 | 11.2 |
| NC(=O)c1ccccc1Oc1cccc(C2CCCNC2)n1 (configuration not stated) | 5.19 |
| Cc1nnc(Nc2cccc(C3CCN(Cc4ncc[nH]4)CC3)n2)s1 | -24 |
| CCc1cc(C(=O)N2Cc3ccccc3OC3(CCOCC3)C2)on1 | -9.54 |
| Cc1sc2c(C3CCCN(C(C)C)C3)nc(C)n2c1C (configuration not stated) | -13.8 |

| SMILES | cytotoxicity at 10 µM [%] |
| --- | --- |
| Cc1nc(C)c(C(=O)N2CCc3nc4sc(C)cc4c(=O)n3CC2)o1 | -9.31 |
| CN1CCC(CN(C)C(=O)c2cc(C3CCCN3C)ccn2)CC1 (configuration not stated) | -28.3 |
| CCOc1ccc(N(CCC#N)C(=O)c2ccnc(SC)c2)cc1 | -2.6 |
| CN(C)S(=O)(=O)c1ccc(F)c(NC(=O)COCC2CC2)c1 | 3.71 |
| O=C(c1cc(C2CCCC2)no1)N1CCCCC1 | -3.05 |
| CC(C)Cn1ccnc1CNC(=O)NC(C)c1nccs1 (configuration not stated) | -14.3 |
| O=C(C1CCCOC1)N(CC(F)F)c1cccc(Cl)c1 (configuration not stated) | 8.27 |
| CC(C)CNC(=O)c1ccc(NC(=O)NC(C)c2ccccn2)cc1 (configuration not stated) | 5.26 |
| CCCNC(=O)c1ccc(NC(=O)NC(C)c2ccccn2)cc1 (configuration not stated) | 9.15 |
| COC(=O)C1CCCN1C(=O)c1ccc(Cl)cc1F (configuration not stated) | -7.7 |
| NS(=O)(=O)c1ccc(NCc2ccco2)c2ncccc12 | -153 |
| CN(Cc1csc2ccccc12)C(=O)NC1CCS(=O)(=O)C1 (configuration not stated) | -42.1 |
| Cc1ccc(C(=O)NCC(O)CN2CCCC2=O)cc1Cl (configuration not stated) | -8.69 |
| Cc1nc(S(=O)(=O)NCCC(=O)NCc2ccsc2)cn1C | 3.68 |
| Cc1cc(S(=O)(=O)N2CCCc3cc(Cl)ccc32)sc1C(=O)O | -16 |
| Cc1cnn(CCNCc2ccc(S(C)(=O)=O)cc2)c1 | 7.55 |
| CCN(CC(=O)NC)C(=O)c1cc(-c2cccc(Cl)c2)no1 | 8.5 |
| O=S(=O)(Cc1ccccc1F)Cc1nnnn1C1CC1 | -16.5 |
| CCN(CC)S(=O)(=O)NCCc1cc(C)ccc1OC | -2.64 |
| Cn1cnnc1-c1cncc(NCc2ccccc2Br)c1 | 6.53 |
| CN(C)c1ncc(CNS(=O)(=O)c2cccc3ccccc23)n1C | 8.32 |

| SMILES | cytotoxicity at 10 µM [%] |
| --- | --- |
| Cc1cc(C)cc(OCCCn2nc3ccccn3c2=O)c1 | 3.95 |
| CC(CO)(NC(=O)NCc1ccc(Br)s1)C1CC1 (configuration not stated) | 4.68 |
| Cc1cncc(NC(=O)c2ccc(CN3CCC(CO)CC3)cc2)c1 | 19 |
| CCCS(=O)(=O)NC(=O)c1ccc(Br)o1 | -6.11 |
| O=C(Nc1ccccc1Oc1cccc(F)c1)C1CCS(=O)(=O)C1 (configuration not stated) | 2.64 |
| CCc1ccc(CC)c(NCC(=O)N2CCCC(NC(C)=O)C2)c1 (configuration not stated) | -5.87 |
| Cc1ccc(C(O)CNC(=O)NCc2nc(C)cs2)cc1 (configuration not stated) | -13.3 |
| CCOCC(O)CN1CCN(C(=O)c2cccc(F)c2)CC1 (configuration not stated) | -11.1 |
| O=C([C@H]1CC[C@@H]2[C@@H](CCN2c2ncccn2)O1)N1CCCCO1 | 6.46 |
| O=C(Cc1ccc(F)cc1)N1CCn2cc(Cn3cncn3)nc2C1 | -74 |
| CCC(CO)N(Cc1ccco1)C(=O)c1sccc1NC(C)=O (configuration not stated) | 3.36 |
| Cc1ccc(F)c(C(=O)N2C[C@@H](C(=O)O)[C@H](c3ccccc3)C2)c1Cl | -6.06 |
| O=C(CSc1ccccc1)Nc1cnn(CC(=O)N2CCCO2)c1 | -0.969 |
| Cc1cccc(-c2cc(-c3c(C)nn(CCO)c3C)c(C#N)c(N)n2)c1 | 20.2 |
| Cc1cccc(CNC2CC(=O)N(CCc3cccc(Cl)c3)C2)n1 (configuration not stated) | -134 |
| COCc1noc(CC2CN(c3ncnc4sc(C)c(C)c34)CCO2)n1 (configuration not stated) | -0.649 |
| Fc1cccc(C2CCCCN2Cc2nc(-c3cnccn3)no2)c1 (configuration not stated) | -3.02 |
| COc1cc(C(=O)N2CC[C@@H](NC(=O)c3ccccn3)[C@H](O)C2)ccn1 | 0.894 |
| CN(Cc1cc(C2CC2)on1)C(=O)CN1C(=O)OC(C)(C)C1=O | -127 |
| Cc1nnc2sc(-c3cc(C(C)C)n[nH]3)nn12 | -7.88 |
| CCC(=O)N1CCN(c2cc(-n3cnc(C)c3C)nc(C)n2)CC1 | -4.56 |

| SMILES | cytotoxicity at 10 µM [%] |
| --- | --- |
| O=C(Cc1cnccn1)N1CCC(c2nccn2CC2CC2)CC1 | -7.54 |
| COCCN(C)C[C@@H]1CN(C(=O)c2c(C)cccc2OC)C[C@@H]1CO | -4.26 |
| CS(=O)(=O)CCN1CCC2(CCCN(C3CCOCC3)C2=O)C1 (configuration not stated) | -5.65 |
| COc1ncc(-c2nccn2CCN(C)C)cn1 | -17.4 |
| COc1cccc(N2CCN(C(=O)C(O)c3cccc(Cl)c3)CC2=O)c1 (configuration not stated) | -11.2 |
| CCOc1ccccc1CNC(=O)N1CCC(Cc2cnn(C)c2)C1 (configuration not stated) | -7.3 |
| CC(C)c1nnc2n1CCN(CC(=O)N1CCc3sccc3C1)C2 | -10.4 |
| Cc1nc(C)n(CC2CCCCN2Cc2nc(-c3ccco3)no2)n1 (configuration not stated) | -10.6 |
| Cc1cc(C)n(CC2CCCN2C(=O)CCc2ccncc2)n1 (configuration not stated) | -14.4 |
| c1ccc(-n2nnnc2CN2CCCC(Cn3cncn3)C2)cc1 (configuration not stated) | 0.962 |
| Fc1ccc(CN2CCCN(Cc3cscn3)CC2)cc1 | 2.62 |
| Cn1ccnc1CNC(=O)c1ccnc(C2CCNCC2)c1 | 5.8 |
| N#Cc1cccc(CN2Cc3nccn3CC(CN3CCCC3)C2)c1 (configuration not stated) | -135 |
| CCC(CC)C(=O)N1CCOC2(COCCN(CC(=O)NC)C2)C1 (configuration not stated) | 2.35 |
| c1ccn(Cc2nnc3n2CCCN(Cc2ccoc2)C3)c1 | 0.993 |
| CC(C)CCN1CCC2(CC1)CN(C(=O)c1cnccn1)CCO2 | -12.6 |
| N#Cc1ccccc1CN1C[C@@H]2CC[C@H]1CN(C(=O)c1cccnc1)C2 | -0.849 |
| CCn1cc(-n2cc3nc(N(C)C)[nH]cc-3c2=O)cn1 | 10.2 |
| Cc1cc(N2CCN(C(=O)[C@@H]3C[C@H]4C=C[C@@H]3C4)CC2)nc2ccccc12 | -5.71 |
